Legend:
[1] = Clearance in human liver microsomes; assay type: ADME, Microsome; conditions: read-out: CLH
[2] = target: T1, Nuclear receptor ROR-alpha (Homo sapiens, UniProt P35398); experiment: Inverse agonist activity at 6His-tagged RORA LBD (unknown origin) expressed in Escherichia coli assessed as inhibition of biotinylated SRC1-2 derived CPSSHSSLTERHKILHRLLQEGSPS-NH2 containing LXXLL coactivator peptide incubated for 3 hrs by TR-FRET assay
T1 sequence (P35398 whole entry): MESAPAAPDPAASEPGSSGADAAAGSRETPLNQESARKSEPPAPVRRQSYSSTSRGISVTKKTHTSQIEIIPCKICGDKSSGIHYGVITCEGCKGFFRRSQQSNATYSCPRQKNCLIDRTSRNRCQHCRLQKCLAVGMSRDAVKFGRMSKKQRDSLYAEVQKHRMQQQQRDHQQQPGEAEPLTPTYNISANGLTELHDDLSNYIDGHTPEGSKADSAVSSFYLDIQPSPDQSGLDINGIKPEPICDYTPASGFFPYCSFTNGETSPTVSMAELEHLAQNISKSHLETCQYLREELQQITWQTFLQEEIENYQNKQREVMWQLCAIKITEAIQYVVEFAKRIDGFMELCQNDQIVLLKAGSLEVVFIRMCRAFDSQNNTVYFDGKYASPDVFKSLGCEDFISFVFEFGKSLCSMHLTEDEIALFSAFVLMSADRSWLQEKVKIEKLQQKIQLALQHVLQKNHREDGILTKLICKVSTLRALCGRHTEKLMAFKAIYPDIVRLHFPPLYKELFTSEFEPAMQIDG

[3] = Inhibition of IL-17A production in human Th17 cells incubated for 6 days […]; assay type: functional, cell-based; conditions: Th17, 144 h
Summary of the method: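 Inhibition of IL-17A production by human primary Th17 cells. Values are means of two or more independent assays.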

Homo sapiens [4] = experiment: Ex vivo drug penetration in human abdominal skin applied topically using flow-through diffusion cell assessed as compound concentration in dermis layers measured upto 24 hrs by LC-MS/MS based in vitro skin penetration assay; assay type: functional, Abdomen skin
Summary of the method: (§1)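 Ex vivo human skin dosed topically with a 2.75% (w/w) formulation in 30% ethanol, 30% PEG400, 20% diethylene glycol monoethyl ether and 20% glycerin (w/w). Cumulative amount in receptor solution (ng/cm2) was followed over 24 h. At 24 h, excess surface compound was removed, and epidermis and dermis were separated and homogenized to measure concentration (μg/g). Results are means with SEM.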

[5] = Inverse agonist activity at 6His-tagged RORC2 LBD (unknown origin) expressed in Escherichia coli assessed as inhibition of biotinylated SRC1-2 derived CPSSHSSLTERHKILHRLLQEGSPS-NH2 containing LXXLL coactivator peptide incubated for 3 hrs by TR-FRET assay; set-up: species or system Homo sapiens
Summary of the method: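 TR-FRET cofactor recruitment measuring displacement of SRC1-2 coactivator peptide binding to histidine-tagged RORC2 ligand-binding domain. Values are means of two or more independent assays.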

[6] = target: T2, Nuclear receptor ROR-beta (Homo sapiens, UniProt Q92753); experiment: Inverse agonist activity at 6His-tagged RORB LBD (unknown origin) expressed in Escherichia coli assessed as inhibition of biotinylated SRC1-2 derived CPSSHSSLTERHKILHRLLQEGSPS-NH2 containing LXXLL coactivator peptide incubated for 3 hrs by TR-FRET assay
T2 sequence (Q92753 whole entry): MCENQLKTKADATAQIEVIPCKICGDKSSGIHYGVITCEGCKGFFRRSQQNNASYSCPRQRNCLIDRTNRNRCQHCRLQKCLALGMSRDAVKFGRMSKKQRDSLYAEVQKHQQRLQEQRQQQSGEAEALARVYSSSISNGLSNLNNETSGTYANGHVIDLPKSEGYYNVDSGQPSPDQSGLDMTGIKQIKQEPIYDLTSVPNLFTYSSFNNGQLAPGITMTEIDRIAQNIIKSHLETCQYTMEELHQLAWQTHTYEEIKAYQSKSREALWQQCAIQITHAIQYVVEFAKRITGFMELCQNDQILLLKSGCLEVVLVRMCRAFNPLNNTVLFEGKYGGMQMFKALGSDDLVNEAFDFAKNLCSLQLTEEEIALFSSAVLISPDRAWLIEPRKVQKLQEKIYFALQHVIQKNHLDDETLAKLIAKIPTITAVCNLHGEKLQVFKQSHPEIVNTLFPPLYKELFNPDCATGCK

[7] = Passive apparent permeability in MDCKII-LE cells; assay type: ADME, cell-based, Canis lupus familiaris; conditions: dog, MDCK
Summary of the method: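 Passive permeability measured across RRCK (MDCKII-LE) cell monolayers. Values are means of two or more independent assays.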

[8] = Lipophilicity, log D of the compound at pH 7.4 by reverse phase HPLC; assay type: physicochemical; conditions: buffer
Summary of the method: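 LogD at pH 7.4 determined by reverse-phase HPLC. Values are means of two or more independent assays.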

Homo sapiens [9] = experiment: Ex vivo drug penetration in human abdominal skin applied topically using flow-through diffusion cell assessed as compound concentration in skin epidermis measured upto 24 hrs by LC-MS/MS based in vitro skin penetration assay; assay type: functional; conditions: Abdomen skin; summary of the method: as §1
HeLa = experiment: Antagonist activity at RORC2 in human HeLa cells assessed as reduction in NR activity at 1 to 10 uM relative to control; assay type: cell-based; set-up: scale not given: the % may be the effect or the level left; conditions: dose 1-10 µM
Summary of the method: (§2)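 Multiplexed trans-FACTORIAL profiling: cells transfected with ligand-binding-domain chimeric constructs of 48 nuclear receptors fused to GAL4 DNA. Reporter RNA levels were measured. Compound was tested at 1 and 10 μM. Readout was fold change versus control, with a 20% change as the threshold for antagonist (reduction) or agonist (increase) effect.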

PXR (NR1I2) = target: T3, PXR (NR1I2) (Homo sapiens, UniProt O75469); experiment: Agonist activity at PXR in human HeLa cells assessed as increase in NR activity at 10 uM relative to control; assay type: cell-based; conditions: read-out: Activity; summary of the method: as §2
T3 sequence (O75469 whole entry): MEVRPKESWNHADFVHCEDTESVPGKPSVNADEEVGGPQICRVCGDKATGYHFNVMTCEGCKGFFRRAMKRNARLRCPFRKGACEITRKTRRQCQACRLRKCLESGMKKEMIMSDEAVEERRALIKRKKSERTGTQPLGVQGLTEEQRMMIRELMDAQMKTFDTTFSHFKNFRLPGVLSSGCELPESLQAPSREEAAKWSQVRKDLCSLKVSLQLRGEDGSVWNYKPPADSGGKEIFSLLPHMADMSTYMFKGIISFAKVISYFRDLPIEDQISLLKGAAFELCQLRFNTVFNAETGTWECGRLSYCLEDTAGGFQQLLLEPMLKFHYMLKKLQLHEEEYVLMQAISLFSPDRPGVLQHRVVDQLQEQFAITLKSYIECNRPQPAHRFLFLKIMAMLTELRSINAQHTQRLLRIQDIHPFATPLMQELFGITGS

[10] = target: Voltage-gated inwardly rectifying potassium channel KCNH2 (Homo sapiens, UniProt Q12809); experiment: Displacement of [3H]-dofetilide from human ERG; assay type: toxicity
Summary of the method: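 Binding assay measuring displacement of [3H]dofetilide. Values are means of two or more independent assays.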

Homo sapiens [11] = experiment: Ex vivo drug penetration in human abdominal skin applied topically using flow-through diffusion cell assessed as compound flux through skin measured upto 24 hrs by LC-MS/MS based in vitro skin penetration assay; assay type: functional; conditions: Abdomen skin; summary of the method: as §1

Chain of Voltage-gated inwardly rectifying potassium channel KCNH2 (Q12809 whole entry): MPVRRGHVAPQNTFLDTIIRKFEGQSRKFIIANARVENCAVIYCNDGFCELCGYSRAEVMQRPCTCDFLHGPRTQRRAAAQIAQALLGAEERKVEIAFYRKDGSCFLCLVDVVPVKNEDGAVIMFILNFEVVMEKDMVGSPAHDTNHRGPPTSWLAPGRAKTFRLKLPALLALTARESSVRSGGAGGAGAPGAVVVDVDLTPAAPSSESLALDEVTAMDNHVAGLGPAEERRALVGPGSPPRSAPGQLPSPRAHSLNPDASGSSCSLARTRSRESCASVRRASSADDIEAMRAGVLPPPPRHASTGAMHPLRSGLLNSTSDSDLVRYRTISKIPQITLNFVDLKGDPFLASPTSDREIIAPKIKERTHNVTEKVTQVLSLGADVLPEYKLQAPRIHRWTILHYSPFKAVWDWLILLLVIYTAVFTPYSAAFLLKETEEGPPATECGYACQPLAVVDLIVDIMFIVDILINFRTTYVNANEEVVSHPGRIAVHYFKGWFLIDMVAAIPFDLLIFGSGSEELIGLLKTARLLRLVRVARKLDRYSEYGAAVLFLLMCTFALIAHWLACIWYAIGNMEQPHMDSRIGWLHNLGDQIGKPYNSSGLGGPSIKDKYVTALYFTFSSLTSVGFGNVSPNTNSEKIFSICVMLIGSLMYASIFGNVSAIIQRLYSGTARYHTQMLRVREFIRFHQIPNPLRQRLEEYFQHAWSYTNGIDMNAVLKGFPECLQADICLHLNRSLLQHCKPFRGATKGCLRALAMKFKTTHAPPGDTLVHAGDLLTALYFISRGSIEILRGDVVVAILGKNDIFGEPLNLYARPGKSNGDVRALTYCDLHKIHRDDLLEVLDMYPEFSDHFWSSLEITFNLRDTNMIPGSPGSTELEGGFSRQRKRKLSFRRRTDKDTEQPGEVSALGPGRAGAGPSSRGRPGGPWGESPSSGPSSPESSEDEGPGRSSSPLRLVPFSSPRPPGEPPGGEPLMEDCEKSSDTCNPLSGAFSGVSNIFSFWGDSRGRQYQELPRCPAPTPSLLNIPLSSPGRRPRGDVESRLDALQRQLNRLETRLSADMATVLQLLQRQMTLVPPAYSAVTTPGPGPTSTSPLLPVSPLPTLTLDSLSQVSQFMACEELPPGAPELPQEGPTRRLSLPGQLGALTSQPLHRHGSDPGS

Compound | microsomal CLint [1] [µL/min/mg] | IC50 [2] [µM] | IC50 [3] [nM] | Activity (Homo sapiens [4]) [µg/g] | IC50 [5] [nM] | IC50 [6] [µM] | Papp [7] [×10⁻⁶ cm/s] | chromatographic logD [8] | Drug uptake (Homo sapiens [9]) [µg/g] | Activity (HeLa) [%] | activity at 10 µM (PXR (NR1I2)) [%] | Ki [10] [µM] | Drug uptake (Homo sapiens [11]) [ng/cm2/h]
Cc1c2cccc1NS(=O)(=O)CCCCC[C@H]1CN(CCN1C(=O)C(C)C)C2 | 223 | > 25 | 28 | 18.3 | 9.3 | > 25 | 24 | 3.4 | 92.7 | > 20 | > 20 | 37 | 28.1
Cc1c2cc(F)cc1NS(=O)(=O)N(C)CCCCC1CN(CCN1C(=O)CC1CC1)C2 (stereo not drawn) | > 320 |  | 26 |  | 14 |  | 21 | 3.5 |  |  |  |  | 
O=C(CC1CC1)N1CCN2Cc3cc(F)cc(c3)NS(=O)(=O)CCCCCC1C2 (stereo not drawn) | 80 |  | > 10000 |  | 2400 |  | 11.7 | 3.6 |  |  |  |  | 
Cc1c(CN2CCN(C(=O)C3CCCC3)[C@@H](C)C2)cc(F)cc1NS(=O)(=O)c1ccc(F)cc1 | 68 |  | 6.5 |  | 2.1 |  | 1.3 | 5.3 |  |  |  | 4 | 
Cc1c2cc(F)cc1NS(=O)(=O)CCCOCC1CN(CCN1C(=O)CC1CC1)C2 (stereo not drawn) | 55 |  | 110 |  | 120 |  |  | 2.1 |  |  |  |  | 
Cc1c(CN2CCN(C(=O)C3CCCC3)[C@@H](C)C2)cc(F)cc1NC(=O)c1cccc(C#N)c1 | 239 |  | 16 |  | 5.4 |  | 6.5 | 4.5 |  |  |  | 3.6 | 
Cc1c2cc(Cl)cc1NS(=O)(=O)CCCCC[C@H]1CN(CCN1C(=O)C(C)C)C2 | 200 |  | 2.2 |  | 2.4 |  | 17 | 4.3 |  |  |  | 11 | 
Cc1c2cc(F)cc1NS(=O)(=O)CCCCCC1CN(CCN1C(=O)CC1CC1)C2 (stereo not drawn) | 260 |  | 55 |  | 69 |  | 12.4 | 3.2 |  |  |  |  | 
Cc1c(CN2CCN(C(=O)CC3CC3)[C@@H](C)C2)cc(F)cc1NS(=O)(=O)c1ccc(F)cc1 | 53 |  | 141 |  | 12 |  | 4.5 | 4.7 |  |  |  | 1.8 | 
Cc1c2cc(F)cc1NS(=O)(=O)NCCCCC1CN(CCN1C(=O)CC1CC1)C2 (stereo not drawn) | 160 |  | 170 |  | 150 |  | 18.4 | 2.9 |  |  |  |  | 
Cc1c2cc(C#N)cc1NS(=O)(=O)CCCCC[C@H]1CN(CCN1C(=O)C(C)C)C2 | 130 |  | 65 |  | 27 |  | 22 | 2.9 |  |  |  | 17 | 
Cc1c2cc(F)cc1NS(=O)(=O)CCCCC1CN(CCN1C(=O)CC1CC1)C2 (stereo not drawn) | 71 |  | 2600 |  | 620 |  | 24.7 | 3.3 |  |  |  |  | 
Cc1c2cc(F)cc1NS(=O)(=O)CCCCC[C@H]1CN(CCN1C(=O)C(C)C)C2 | 205 |  | 87 |  | 5.2 |  | 19 | 3.8 |  |  |  | 19 | 

From ChEMBL document CHEMBL5223178, “Macrocyclic Retinoic Acid Receptor-Related Orphan Receptor C2 Inverse Agonists” (ACS Med Chem Lett, 2023)
